Tests used:
Vero = test: (§1) Cytotoxicity against African green monkey Vero cells after 72 hrs by MTT assay; format: cell-based; conditions: chlorocebus sabaeus, vero, 72 h
In short: (§2)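 Vero monkey kidney cells were exposed to a dilution series of test agents for 72 hour, with MTT as the detection reagent (modified Mosmann method). CC50 was derived by nonlinear regression of dose-response curves. Triplicate experiments.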

[1] = Selectivity index, ratio of CC50 for African green monkey Vero cells to IC50 for chloroquine sensitive Plasmodium falciparum 3D7; format: toxicity; conditions: for Ratio CC50/IC50: vero; for selectivity ratio: Vero cells, read-out: Ratio CC50/IC50
In short: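 SI was computed as Vero CC50 (72 hour MTT, nonlinear regression) divided by the 3D7 IC50. SYBR Green-I lysis buffer was added for 1 hour, and fluorescence was read at 485/530 nm. Logit regression gave IC50.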

Plasmodium falciparum [2] = test: Antimalarial activity against chloroquine resistant Plasmodium falciparum K1 after 72 hrs by SYBR green 1 dye based fluorescence assay; format: functional
In short: (§3)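 Compounds dissolved in DMSO at 5 mg/mL (stock), then two-fold serial dilutions. Lysis buffer with 2x SYBR Green-I was added for 1 h at 37 °C. Fluorescence read at 485/530 nm. IC50 by logit regression of dose-response curves, triplicate.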

[3] = as §1; format: cell-based; conditions: chlorocebus sabaeus, Vero cells; in short: as §2
Plasmodium falciparum [4] = test: Antimalarial activity against chloroquine sensitive Plasmodium falciparum 3D7 after 72 hrs by SYBR green 1 dye based fluorescence assay; format: functional; in short: as §3
[5] = Plasmodium falciparum, K1, 72 h, read-out: IC50
[6] = Plasmodium falciparum, 3D7, 72 h, read-out: IC50

Structure (SMILES) | CC50 (Vero) | Ratio CC50/IC50 [1] | IC50 (Plasmodium falciparum [2]; [5]) [µM] | CC50 at 72 h [3] [µM] | IC50 (Plasmodium falciparum [4]; [6]) [µM] | selectivity ratio [1] | IC50 (Plasmodium falciparum [2]) | IC50 (Plasmodium falciparum [4])
COc1cc(/C=C/C(=O)c2ccc(OCC3CO3)cc2)cc(OC)c1OC (stereo unspecified) | Non-Toxic | Not Active |  |  |  |  |  | 
O=C(/C=C/c1ccc(Cl)cc1)NCCNc1ccnc2cc(Cl)ccc12 |  |  | 0.0441 | 6.93 | 0.0194 | 357 |  | 
COc1ccc(/C=C/C(=O)c2ccc(OCC(O)CNCCNc3ccnc4cc(Cl)ccc34)cc2)cc1OC (stereo unspecified) |  |  | 0.229 | 10.2 | 0.0799 | 128 |  | 
COc1cc(/C=C/C(=O)c2ccccc2OCC(=O)NCCNc2ccnc3cc(Cl)ccc23)cc(OC)c1OC |  |  | 0.224 | 3.92 | 0.0691 | 56.7 |  | 
COc1cc(OC)c(OC)cc1/C=C/C(=O)c1ccccc1OCC(=O)NCCNc1ccnc2cc(Cl)ccc12 |  |  | 0.161 | 12.2 | 0.0941 | 130 |  | 
COc1ccc(/C=C/C(=O)NCCNc2ccnc3cc(Cl)ccc23)cc1 |  |  | 0.0594 | 20.6 | 0.0134 | 1530 |  | 
O=C(/C=C/c1ccco1)NCCNc1ccnc2cc(Cl)ccc12 |  |  | 0.101 | 629 | 0.094 | 6700 |  | 
COc1ccc(/C=C/C(=O)c2ccc(OCC(O)CNCCNc3ccnc4cc(Cl)ccc34)cc2)cc1 (stereo unspecified) |  |  | 0.9 | 8.03 | 0.0473 | 170 |  | 
COc1cc(OC)c(OC)cc1/C=C/C(=O)NCCNc1ccnc2cc(Cl)ccc12 |  |  | 0.143 | 16.1 | 0.0213 | 756 |  | 
COc1ccc(/C=C/C(=O)c2ccccc2OCC(=O)NCCNc2ccnc3cc(Cl)ccc23)cc1 |  |  | 0.148 | 25 | 0.134 | 186 |  | 
Cc1ccc(/C=C/C(=O)NCCNc2ccnc3cc(Cl)ccc23)cc1 |  |  | 0.048 | 4 | 0.022 | 182 |  | 
COc1cc(/C=C/C(=O)c2ccc(OCC(O)CNCCNc3ccnc4cc(Cl)ccc34)cc2)cc(OC)c1OC (stereo unspecified) |  |  | 0.8 | 1.91 | 0.0135 | 142 |  | 
COc1ccc(/C=C/C(=O)c2ccccc2OCC(=O)NCCNc2ccnc3cc(Cl)ccc23)cc1OC |  |  | 0.134 | 5.31 | 0.0961 | 55.3 |  | 
O=C(COc1ccccc1C(=O)/C=C/c1ccc(Cl)cc1)NCCNc1ccnc2cc(Cl)ccc12 |  |  | 0.253 | 4.98 | 0.255 | 19.5 |  | 
COc1cc(/C=C/C(=O)c2ccc(OCC(O)CNc3ccc4c(c3)OCO4)cc2)cc(OC)c1OC (stereo unspecified) | Non-Toxic | Not Active |  |  |  |  | Not Active | Not Active
COc1ccc(/C=C/C(=O)NCCNc2ccnc3cc(Cl)ccc23)cc1OC |  |  | 0.157 | 5.6 | 0.0142 | 396 |  | 
CC(=O)c1ccccc1OCC(=O)NCCNc1ccnc2cc(Cl)ccc12 |  |  | 1.3 | 106 | 0.0104 | 10200 |  | 

From ChEMBL document CHEMBL4052633, “Cinnamoylated chloroquine analogues: A new structural class of antimalarial agents” (Eur J Med Chem, 2017)
